From ChEMBL document CHEMBL3351903, “A potent HDAC inhibitor, 1-alaninechlamydocin, from a Tolypocladium sp. induces G2/M cell cycle arrest and apoptosis in MIA PaCa-2 cells” (J Nat Prod, 2014)
Calls of active or inactive are those of the source. The calls are words filed in the database; no cut-off is given here. Where a SMILES comes first, the peptide text is derived from it. [ ]: non-standard residue; d: D form. ξ: configuration not given here. Aoe(9ξ) = N[C@@H](CCCCCC(=O)C1CO1)C(=O)O; dPip = O=C(O)[C@H]1CCCCN1

Tests used:
[1] = Half life in freshly prepared rat serum; format: ADME, cell-free
[2] = Half life in rat whole blood; format: ADME, tissue-based
MIA PaCa-2 [3] = test: (§1) Antiproliferative activity against human MIAPaCa2 cells after 48 hrs by MTT assay; format: functional
Summary of the method: (§2)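 Cells held in RPMI with 5% FetalClone III and penicillin/streptomycin (50 U/mL, 50 μg/mL); hTERT-HPNE also given 10 ng/mL recombinant human EGF; used within 3 months of thaw. 48 h compound exposure, DMSO ≤1% final, then MTT.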

[4] = as §1; format: functional; settings: MIA PaCa-2, 48 h; summary of the method: as §2
[5] = Antiproliferative activity against human PANC1 cells after 48 hrs by MTT assay; format: functional; settings: PANC-1, 48 h; for CC50: read-out: LC50 (the source's name); summary of the method: as §2
[6] = Antiproliferative activity against hTERT expressing immortalized human HPNE cells after 48 hrs by MTT assay; format: functional; settings: for CC50: read-out: LC50 (the source's name); summary of the method: as §2
MIA PaCa-2 [7] = test: Induction of cell cycle arrest in human MIAPaCa2 cells assessed as accumulation at G1 phase at 20 nM after 20 hrs by propidium iodide staining based flow cytometry (reference value: 50.2%); format: functional
Summary of the method: (§3)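 MIA PaCa-2 cells exposed 20 h to 8 or 20 nM, with vehicle-treated cells as comparison. Cells stained with propidium iodide and analysed by flow cytometry. Cell cycle phase distributions calculated by modelling software.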

MIA PaCa-2 [8] = test: Induction of cell cycle arrest in human MIAPaCa2 cells assessed as accumulation at S phase at 8 nM after 20 hrs by propidium iodide staining based flow cytometry (reference value: 30.6%); format: functional; summary of the method: as §3
MIA PaCa-2 [9] = test: Induction of PARP cleavage in human MIAPaCa2 cells at 8 nM after 20 hrs by SDS-PAGE and immunoblotting; format: functional, cell-based
Summary of the method: (§4)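 MIA PaCa-2 cells treated 20 h with vehicle, 8 or 20 nM. Total cell lysates run on SDS-PAGE and immunoblotted with a PARP antibody recognizing full-length and cleaved forms. Detection by HRP-conjugated secondary antibody.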

MIA PaCa-2 [10] = test: Induction of PARP cleavage in human MIAPaCa2 cells at 20 nM after 20 hrs by SDS-PAGE and immunoblotting; format: functional, cell-based; summary of the method: as §4
[11] = target: Histone deacetylase (Homo sapiens) (UniProt Q13547+O15379+Q9UBN7+Q92769+Q9UQL6+Q8WUI4+Q9BY41+Q96DB2+P56524+Q9UKV0+Q969S8); test: Inhibition of HDAC in human HeLa cell lysates after 30 mins by fluorescence based assay; format: protein assay
Summary of the method: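 Fluorometric kit assay using HeLa cell lysate with 100 μM acetylated substrate in assay buffer. Compound added at 20-fold stock, 30 min at 30 °C. Developer then releases the fluorophore from deacetylated substrate; read at ex 355/em 460 nm. Triplicate wells normalized to signal without inhibitor; IC50 by nonlinear regression.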

MIA PaCa-2 [12] = test: Antiproliferative activity against human MIAPaCa2 cells exposed to 25 nM compound incubated in human serum for 5 to 30 mins measured after 48 hrs by MTT assay; format: functional, cell-based
Summary of the method: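 Compound DMSO stock mixed 1:10 with human type AB serum and held at room temperature for 5, 10, 15 or 30 min. Aliquots then added to 5000 MIA PaCa-2 cells per well, 25 nM final. Cells grown 48 h, then viability read by MTT.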

CC1(C)NC(=O)[C@H](CCCCCC(=O)[C@H]2CO2)NC(=O)[C@H]2CCCN2C(=O)[C@H](Cc2ccccc2)NC1=O [CHLAMYDOCIN]
half-life [1]: 8.7 min | half-life [2]: 0.68 to 3.6 min

O=C(CCCCC[C@@H]1NC(=O)[C@H]2CCCCN2C(=O)[C@H](Cc2ccccc2)NC(=O)[C@H](Cc2ccccc2)NC1=O)C1CO1 (some centres undefined) (cyclo(FF[dPip][Aoe(9ξ)]))
growth inhibition (GI) (MIA PaCa-2 [3]): Active

CCC(=O)CCCCC[C@@H]1NC(=O)[C@H]2CCCCN2C(=O)[C@H]([C@@H](C)CC)NC(=O)[C@H](Cc2cn(OC)c3ccccc23)NC1=O
growth inhibition (GI) (MIA PaCa-2 [3]): Active

O=C(CCCCCCC(=O)Nc1ccccc1)NO [VORINOSTAT]
CC50 ([4]; read-out: LC50 (the source's name)): 4.85 µM | CC50 [5]: > 10 µM | TGI [6]: > 10 µM | CC50 [6]: > 10 µM

C[C@@H]1NC(=O)[C@H](CCCCCC(=O)[C@@H]2CO2)NC(=O)[C@H]2CCCN2C(=O)[C@H](Cc2ccccc2)NC1=O
TGI [4]: 0.0088 µM | TGI [5]: 0.05 µM | CC50 [5]: > 10 µM | TGI [6]: 0.66 µM | CC50 [6]: > 10 µM | Activity (MIA PaCa-2 [7]): 19.6% | Activity (MIA PaCa-2 [8]): 34.6% | Activity (MIA PaCa-2 [9]): Active | Activity (MIA PaCa-2 [10]): Active | inhibition [11]: Dose-dependent effect | inhibition (MIA PaCa-2 [12]): Active
